Screens: PubChem, Broad Institute
Only some compounds are listed: those with a hit (about 1.4% of all), similar ones and a draw of the others.
ERp5 block = blocks human ERp5 reductase activity on insulin; Q15084; ERp5 insulin aggregation, absorbance 650 nm, 90 min; inhibition, % at 9.99 µM; hit rate 0.05% among 350,000; AID 651711;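 active = mean replicate inhibition above about 25%, with every replicate also reaching it, limit read from the data, passing the limit was not always enough; inconclusive = only one of those two criteria met; inactive = neither criterion met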
Target sequence (Q15084 whole entry, looked up): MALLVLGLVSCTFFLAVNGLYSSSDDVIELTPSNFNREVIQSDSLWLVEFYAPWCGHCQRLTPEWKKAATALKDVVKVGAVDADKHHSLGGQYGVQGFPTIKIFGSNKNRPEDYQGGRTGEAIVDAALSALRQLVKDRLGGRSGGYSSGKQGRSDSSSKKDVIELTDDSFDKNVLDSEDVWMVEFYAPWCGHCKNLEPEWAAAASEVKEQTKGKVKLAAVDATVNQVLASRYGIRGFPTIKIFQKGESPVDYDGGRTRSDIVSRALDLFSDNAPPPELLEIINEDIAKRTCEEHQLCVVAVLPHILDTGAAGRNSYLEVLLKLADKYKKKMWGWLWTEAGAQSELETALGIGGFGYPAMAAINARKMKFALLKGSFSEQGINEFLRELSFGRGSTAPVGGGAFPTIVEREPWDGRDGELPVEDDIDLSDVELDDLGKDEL
Env fusion inh = HIV envelope-mediated fusion inhibition | HeLa-JRFL Env/CEM21 cell fusion, luciferase | inhibition, % at 12.3 µM | hit rate 1.1% among 360,000;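 active = mean replicate inhibition score of at least 50 and every replicate individually at or above 50; inconclusive = only one of the two criteria met; inactive = mean below 50 and not all replicates reaching 50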
FN deposition inh = fibronectin deposition inhibition | AID 743247 | AH1F fibroblasts, Alexa488-fibronectin deposition fluorescence, overnight | inhibition, % at 12.6 µM | hit rate 0.086% among 350,000;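 active = mean inhibition across replicates of 30% or more, regardless of how many single replicates reach that level; inconclusive = mean under 30% yet at least half of replicates reach 30%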
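Material – AH1F fibroblast monolayer, labelled fibronectin deposition · Reagent – labelled fibronectin 24 nM · Timing – 1 h adhesion, overnight exposure · Measured by – fluorescence at 485 nm excitation, 525 nm emission · Read-out – inhibition of fibronectin deposition signal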
PDI inh = blocks human protein disulfide isomerase activity | PDI insulin aggregation turbidity, A650, 90 min | inhibition, % at 10 µM | hit rate 0.052% among 350,000 | AID 588391;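 active = mean inhibition across replicates of 30% or more, whatever share of single replicates reach that level; inconclusive = mean inhibition below 30% while every single replicate reaches 30%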
INS-1E GSIS act = GLuc luminescence reporter in INS-1E cells, primary screen for activators of glucose-dependent secretion of insulin. INS-1E GLuc reporter insulin secretion, 2-3 h. activation, % at 16.6 µM. hit rate 0.61% among 370,000. AID 743287;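 active = lowest replicate activation of at least 40%, so every replicate reaches that level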
Of the large screens only hits and unclear results are named; the others gave an inactive call; [ ] = remark or other dose.

Cc1cc(NC(=O)CS(=O)(=O)c2cn(Cc3ccc(F)cc3)c3ccccc23)no1	Env fusion inh 79 (no result: PDI inh, INS-1E GSIS act)
O=C1NCCOCc2cn(nn2)CC[C@@H]1Cc1ccc(F)cc1	none (no result: ERp5 block, Env fusion inh, PDI inh)
Cc1sc2ncnc(N3CCN(c4ncccn4)CC3)c2c1C	none (no result: ERp5 block, Env fusion inh, FN deposition inh, INS-1E GSIS act)
Cc1cccc(COCC(CC(C)C)N2CCN(C(=O)c3ccc(C(C)(C)C)cc3)CCC2=O)c1 (stereo not given)	Env fusion inh 59.8
O=c1c(-c2ccccc2)c(O)c2c(n1-c1ccccc1)CCCC2	none (no result: ERp5 block, Env fusion inh, FN deposition inh)
CC(C)C[C@H](NC(=O)c1[nH]cnc1C(=O)N[C@@H](Cc1ccccc1)C(=O)OCc1ccccc1)C(=O)OC(C)(C)C	none (no result: INS-1E GSIS act)
Cc1noc(C)c1S(=O)(=O)N(C)C[C@H]1Oc2ccc(NS(=O)(=O)c3cccs3)cc2CC(=O)N([C@H](C)CO)C[C@@H]1C	none (no result: FN deposition inh, PDI inh)
O=C1[C@H](Cc2ccccc2)NCC=CC[C@H](c2ccc(Cl)cc2)N1Cc1ccc(Cl)cc1	Env fusion inh 110
Cc1ccc2c(=O)cc(C(=O)NC3CCS(=O)(=O)C3)oc2c1C (stereo not given)	INS-1E GSIS act 42.1
CCN1[C@H](C(=O)N(C)C)[C@@H](CO)[C@@H]2Cn3c(ccc(/C=C/c4ccccc4)c3=O)[C@@H]21	none (no result: Env fusion inh, FN deposition inh, PDI inh)
O=C(Nc1ccc(CN2CCOCC2)cc1)c1ccc(-c2cccc(Cl)c2)o1	Env fusion inh 77.4 (no result: ERp5 block, INS-1E GSIS act)
CCC(=O)N[C@@H]1CC[C@H](CC(=O)NCc2ccccc2OC)O[C@@H]1CO	none (no result: FN deposition inh, PDI inh)
COc1ccc(C#Cc2cnc3c(c2)C(=O)N([C@@H](C)CO)C[C@H](C)[C@H](CN(C)CC2CC2)O3)cc1	none (no result: Env fusion inh, FN deposition inh, PDI inh)
COc1ccc2c3c(n(C)c2c1)[C@@H](CO)N(C(=O)Nc1ccc(F)cc1)CC31CCN(Cc2cccc(F)c2)CC1	Env fusion inh 82.1[16.7 µM] (no result: FN deposition inh, PDI inh)
O=C1Nc2ccccc2-n2nnnc2C1N1CCN(c2ccccn2)CC1 (stereo not given)	INS-1E GSIS act 101 (no result: PDI inh)
CC(C)(C)Nc1nc(OCC(F)(F)F)nc(OCC(F)(F)F)n1	Env fusion inh inconclusive (no result: ERp5 block, INS-1E GSIS act)
COc1cc2c(cc1OC)C(CSc1ccccc1C(=O)O)=NC(C)(C)C2	INS-1E GSIS act 40.8
Cc1ccc(-c2ccc3c(c2)O[C@@H](CN(C)C(=O)C2CCCCC2)[C@H](C)CN([C@@H](C)CO)S3(=O)=O)cc1	none (no result: ERp5 block, PDI inh)
CN(C)CCCNC(=O)C[C@H]1C=C[C@H](NS(=O)(=O)c2ccc(F)cc2)[C@@H](CO)O1	none (no result: FN deposition inh, PDI inh)
COc1ccc(OC)c(N(CC(=O)NN=C2CCN(C)CC2)S(=O)(=O)c2ccccc2)c1	INS-1E GSIS act 92.6
CC(/C=N/NC(=O)CCn1nnc2ccccc21)=C\c1ccccc1	none
O=C(C[C@H]1CC[C@H](NC(=O)Cc2ccccn2)[C@@H](CO)O1)NCCCN1CCOCC1	none (no result: PDI inh)
COc1ccc(N(CC(=O)NCCSC2CCCCC2)S(=O)(=O)c2ccccc2)c(OC)c1	Env fusion inh 64.1, PDI inh inconclusive
NC(=O)c1sc2nc3c(c(-c4cccnc4)c2c1N)CCC3	none (no result: ERp5 block, Env fusion inh, FN deposition inh, INS-1E GSIS act)
CCCNC(=O)c1nnsc1S(=O)(=O)c1ccc(Cl)cc1	INS-1E GSIS act 65
O=C(CN(Cc1ccccc1)S(=O)(=O)c1cccc(C(F)(F)F)c1)NC1CCCCC1	Env fusion inh 63 (no result: ERp5 block)
Cc1cc(C(C)(C)CC(C)(C)C)ccc1OCCOCC[N+](C)(C)Cc1ccccc1	INS-1E GSIS act 333
O=C(CNC(=O)c1cccc(S(=O)(=O)N2CCc3ccccc32)c1)Nc1ccccc1Br	none (no result: Env fusion inh)
CN1CC(=O)N2[C@H]3c4ccccc4OC[C@@H]3[C@H](c3ccccc3)[C@]2(C)C1=O	none
CC(C)n1cc(/C=C/c2cc[n+](C)cc2)c2ccccc21	Env fusion inh 71.9
CN(C)CC(=O)N[C@@H]1CC[C@H](CC(=O)O)O[C@@H]1CO	none (no result: Env fusion inh, PDI inh)
O=C(CCNS(=O)(=O)c1cccc2nonc12)NC1CCCc2ccccc21 (stereo not given)	FN deposition inh 35.5 (no result: ERp5 block, INS-1E GSIS act)
CC(=O)N(C)C[C@@H]1Oc2cc(C#Cc3cccnc3)ccc2S(=O)(=O)N([C@@H](C)CO)C[C@H]1C	none (no result: PDI inh)
O=C(Cn1cnc2c(NCc3ccccc3)ncnc21)N1CCN(c2ccccn2)CC1	none
O=C1/C(=C\c2ccc(Cl)c(Cl)c2)CN(C(=O)CCN2CCOCC2)C/C1=C/c1ccc(Cl)c(Cl)c1	INS-1E GSIS act 136 (no result: Env fusion inh)
CCCNc1c(NS(=O)(=O)c2cccc(C#N)c2)c(=O)oc2ccccc12	INS-1E GSIS act 56.0
COc1ccc(N(CC(=O)NN=C2CCN(C)CC2)S(=O)(=O)c2ccccc2)c(OC)c1	none
CCCCCc1c(-c2ccc(OC)cc2)ncn1CCc1ccccc1OC	Env fusion inh 61.7 (no result: PDI inh)
O=C(Nc1cc(Cl)cc(Cl)c1)C1CCC(=O)N1Cc1ccccc1Cl (stereo not given)	Env fusion inh 53 (no result: ERp5 block, INS-1E GSIS act)
COc1cccc(CN2CC(C(=O)N(C)Cc3[nH]c4ccccc4c3C)CCC2=O)c1 (stereo not given)	none
COc1ccc2c3c([nH]c2c1)[C@H](CO)N(C(=O)c1cnccn1)CC31CCN(S(C)(=O)=O)CC1	none (no result: Env fusion inh, FN deposition inh, PDI inh)
CCOC(=O)C1=C(c2ccccc2)N=c2s/c(=C\c3cccc(O)c3)c(=O)n2C1c1cccs1 (stereo not given)	PDI inh 61 (no result: ERp5 block, INS-1E GSIS act)
CC1CN(C(=O)c2cc(S(=O)(=O)N(C)c3ccc(F)cc3)ccc2Cl)CC(C)O1 (stereo not given)	Env fusion inh 61.3 (no result: FN deposition inh)
CCCC(=O)Nc1ccc2c(c1)C(=O)N(C)[C@H]1CC[C@H](CC(=O)NCCOC)O[C@H]1CO2	none (no result: ERp5 block, PDI inh)
C[C@@H]1CN([C@H](C)CO)C(=O)Cc2cc(NS(C)(=O)=O)ccc2O[C@@H]1CN(C)S(=O)(=O)c1cccs1	none (no result: PDI inh)
COc1ccc2nc(CCN(C)C(=O)C3CCC(=O)N(Cc4cccc(F)c4)C3)[nH]c2c1 (stereo not given)	INS-1E GSIS act 61
CCOc1cc(-c2c(C#N)c(=O)[nH]c3c2c(C)nn3-c2ccc(F)cc2)ccc1O	Env fusion inh 56.8 (no result: ERp5 block, INS-1E GSIS act)
CC(C)c1ccc(OCC(=O)NC(C)c2ccccc2)cc1 (stereo not given)	none (no result: INS-1E GSIS act)
COC(=O)[C@@H](CC(C)C)N(Cc1ccccc1)S(=O)(=O)N(Cc1ccccc1)[C@@H](CC(C)C)C(=O)OC	Env fusion inh 85.2
Cc1cc2c3c(c1C)C1(C(=O)N3C(C)(C)CC2C)C(C#N)=C(N)Oc2n[nH]c(C)c21 (stereo not given)	none (no result: Env fusion inh, FN deposition inh)
CCCCc1c(-c2ccc(OC)cc2)ncn1CCc1ccccc1OC	none (no result: PDI inh)
COc1ccc(/C=C/C(=O)c2ccc([N+](=O)[O-])o2)cc1OC	FN deposition inh 35 (no result: PDI inh)
COc1ccc(N(CC(=O)NCCSc2ccc(C)cc2)S(=O)(=O)c2ccccc2)c(OC)c1	none
O=[N+]([O-])c1cccc(/C=N/n2c(-c3cccnc3)n[nH]c2=S)c1	INS-1E GSIS act 54 (no result: ERp5 block)
Cn1c(C(=O)NCCCN2CCN(c3ccccc3F)CC2)cc2c(=O)[nH]c3ccccc3c21	Env fusion inh 93.6 (no result: ERp5 block, FN deposition inh, INS-1E GSIS act)
